Results on four compounds are retold here after ChEMBL document CHEMBL4152390, “Discovery of the First-in-Class Dual Histone Deacetylase-Proteasome Inhibitor” (J Med Chem, 2018).

In assay [1] the target is T1, Proteasome Macropain subunit MB1 (Homo sapiens, UniProt P28074).
T1 sequence (P28074 whole entry): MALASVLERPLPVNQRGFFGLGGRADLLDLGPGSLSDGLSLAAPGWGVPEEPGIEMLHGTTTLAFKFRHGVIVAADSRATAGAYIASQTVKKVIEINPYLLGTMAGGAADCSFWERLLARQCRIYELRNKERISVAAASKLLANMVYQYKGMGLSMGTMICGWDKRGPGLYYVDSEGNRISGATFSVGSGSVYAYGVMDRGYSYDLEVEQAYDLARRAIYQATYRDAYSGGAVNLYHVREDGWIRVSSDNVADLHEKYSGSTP
Nature of the assay: Inhibition of chymotrypsin-like activity of 20S proteasome in imatinib-resistant human SUP-B15 cells using Suc-LLVY aminoluciferin as substrate after 2 hrs by proteasome-Glo assay. It counts as cell-based.

Assay [2] has as its target T1, Proteasome Macropain subunit MB1. Nature of the assay: Inhibition of chymotrypsin-like activity of 20S proteasome in human SEM cells using Suc-LLVY aminoluciferin as substrate after 2 hrs by proteasome-Glo assay. Format: cell-based.
Assay [3] shares this target. Nature of the assay: Inhibition of chymotrypsin-like activity of 20S proteasome in human HL60 cells using Suc-LLVY aminoluciferin as substrate after 2 hrs by proteasome-Glo assay. It counts as cell-based.
Assay [4] relates to SEM cells. In words: Inhibition of proteasome in human SEM cells assessed as increase in aggresome accumulation at 10 nM after 18 hrs by fluorescence microscopic method. It counts as cell-based. The method, boiled down: (§1)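 Cells treated 18 h, then stained with a proteostat aggresome dye plus DNA stain. Imaged by fluorescence microscopy (63X objective) or analysed by FACS, with aggresome propensity factor from relative mean fluorescence intensity.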

The test system of assay [5] is SUP-B15. Nature of the assay: Inhibition of proteasome in imatinib-resistant human SUP-B15 cells assessed as increase in cleaved PARP expression at 1 to 100 nM after 24 hrs by immunoblot assay. It counts as cell-based. The method, boiled down:
(§2)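 Cells treated with compounds for 24 h; lysates immunoblotted for PARP alongside acetyl-α-tubulin, acetyl-histone H3 and GAPDH.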
(In general: In western blotting, separated proteins are transferred to a membrane and probed.)

The subject of assay [6] is PBMC. In words: cells. Format: ADME, cell-based. Particulars: Homo sapiens, 72 h.
The species named for assay [7] is Homo sapiens. In words: Inhibition of proteasome in human HL60 cells assessed as increase in cleaved PARP expression at 1 to 100 nM after 24 hrs by immunoblot assay. Format: cell-based. The procedure, abridged:
(§3)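 Cells exposed for 24 h at indicated concentrations; lysates immunoblotted for acetyl-α-tubulin, acetyl-histone H3, PARP, with GAPDH as loading control.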

For assay [8], the system named is SEM cells. In words: Inhibition of proteasome in human SEM cells assessed as increase in cleaved PARP expression at 1 to 100 nM after 24 hrs by immunoblot assay. Format: cell-based. The method, boiled down: as §2
In assay [9] the test system is SEM cells. In words: Inhibition of proteasome in human SEM cells assessed as increase in aggresome accumulation at 10 nM after 18 hrs by FACS analysis. It counts as cell-based. The procedure, abridged: as §1
For assay [10], the target named is T2, Protein deacetylase HDAC6 (Homo sapiens) (UniProt Q9UBN7).
T2 sequence (whole entry): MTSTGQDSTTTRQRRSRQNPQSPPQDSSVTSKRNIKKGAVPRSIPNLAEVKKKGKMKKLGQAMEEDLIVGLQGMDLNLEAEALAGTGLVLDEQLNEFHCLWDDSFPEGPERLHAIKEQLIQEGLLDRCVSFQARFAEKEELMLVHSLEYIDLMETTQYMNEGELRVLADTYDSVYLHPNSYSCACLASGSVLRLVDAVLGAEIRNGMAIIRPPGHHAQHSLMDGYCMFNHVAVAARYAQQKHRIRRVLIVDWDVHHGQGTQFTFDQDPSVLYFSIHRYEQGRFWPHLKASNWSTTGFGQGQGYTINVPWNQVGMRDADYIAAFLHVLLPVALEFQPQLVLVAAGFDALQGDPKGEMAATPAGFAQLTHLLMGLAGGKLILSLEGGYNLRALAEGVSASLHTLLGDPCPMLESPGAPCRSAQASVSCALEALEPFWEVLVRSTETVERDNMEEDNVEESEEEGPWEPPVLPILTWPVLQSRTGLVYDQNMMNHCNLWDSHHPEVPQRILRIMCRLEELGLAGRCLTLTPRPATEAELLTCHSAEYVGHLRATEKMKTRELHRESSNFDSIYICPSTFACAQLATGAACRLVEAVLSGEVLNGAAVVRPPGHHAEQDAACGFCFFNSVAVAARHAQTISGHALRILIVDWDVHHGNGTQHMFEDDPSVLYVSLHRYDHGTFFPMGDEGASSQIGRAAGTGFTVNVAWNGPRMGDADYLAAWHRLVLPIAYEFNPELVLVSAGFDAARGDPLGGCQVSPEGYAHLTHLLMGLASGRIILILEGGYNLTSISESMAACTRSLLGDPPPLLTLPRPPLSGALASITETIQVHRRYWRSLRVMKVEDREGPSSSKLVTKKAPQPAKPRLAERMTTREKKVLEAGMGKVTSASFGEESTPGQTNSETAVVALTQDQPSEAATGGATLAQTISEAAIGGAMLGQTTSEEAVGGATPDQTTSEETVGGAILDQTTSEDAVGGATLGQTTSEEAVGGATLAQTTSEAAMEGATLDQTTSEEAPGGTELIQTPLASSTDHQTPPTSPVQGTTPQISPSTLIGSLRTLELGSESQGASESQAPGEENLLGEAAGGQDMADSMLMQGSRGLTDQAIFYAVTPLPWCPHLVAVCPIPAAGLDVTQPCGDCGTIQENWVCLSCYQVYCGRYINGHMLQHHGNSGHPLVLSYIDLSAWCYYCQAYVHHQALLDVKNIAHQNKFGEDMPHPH
The settings on record: SEM, 0.1 to 10 uM.

A short description of assay [11]: Cytotoxicity against human BCP-ALL cells derived from patient 3 after 72 hrs by CellTiter-Glo luminescent cell viability assay. Format: functional, cell-based. (In general: ATP-based viability assays read luminescence as a measure of living cells.)
The target of assay [12] is T2, Protein deacetylase HDAC6 (Homo sapiens). Particulars: SEM, 1.6 uM.
For assay [13] the target is unchanged. In words: Inhibition of HDAC6 in human HL60 cells assessed as increase in acetyl-alpha tubulin expression at 0.1 to 10 uM after 24 hrs by immunoblot assay. Format: cell-based. The method, boiled down: as §3
Assay [14] shares this target. In words: Inhibition of HDAC6 in human SEM cells assessed as increase in acetyl-histone H3 expression at 0.1 to 10 uM after 24 hrs by immunoblot assay. Format: cell-based. The procedure, abridged: as §3
Assay [15] has the same target. The settings on record: SUP-B15, 0.1 to 10 uM.
For assay [16] the target is unchanged. Nature of the assay: Inhibition of HDAC6 in imatinib-resistant human SUP-B15 cells assessed as increase in acetyl-alpha tubulin expression at 0.1 to 10 uM after 24 hrs by immunoblot assay. It counts as cell-based. The procedure, abridged: as §3
The test system of assay [17] is KCL-22. In words: Cytotoxicity against imatinib-resistant human KCL22 cells after 72 hrs by CellTiter-Glo luminescent cell viability assay. Format: functional, cell-based. Particulars: KCL-22, 72 h. The procedure, abridged:
(§4)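 Inhibitors dispensed in increasing concentrations (50 nM–25 μM) and cells exposed 72 h. Viability read by ATP-dependent luminescence (CellTiter-Glo). Raw data normalized to controls. IC50 obtained by sigmoid dose–response fit with non-linear regression.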

The target of assay [18] is T2, Protein deacetylase HDAC6 (Homo sapiens). Nature of the assay: Inhibition of HDAC6 in human HL60 cells assessed as increase in acetyl-histone H3 expression at 0.1 to 10 uM after 24 hrs by immunoblot assay. It counts as cell-based. The procedure, abridged:
as §3

Assay [19] has the same target. Nature of the assay: Inhibition of HDAC6 in imatinib-resistant human SUP-B15 cells assessed as increase in acetyl-histone H3 expression at 0.1 to 10 uM after 24 hrs by immunoblot assay. Format: cell-based. The method, boiled down:
as §3

Assay [20] in a line: Cytotoxicity against human BCP-ALL cells derived from patient 4 after 72 hrs by CellTiter-Glo luminescent cell viability assay. It counts as functional, cell-based.
Assay [21] relates to SEM cells. In words: Antiproliferative activity against human SEM cells at IC50 to 2 times IC50 after 24 to 72 hrs by trypan exclusion method. It counts as functional, cell-based.
In assay [22] the target is T2, Protein deacetylase HDAC6 (Homo sapiens). The settings on record: 0.1 to 10 uM.
In assay [23] the test system is KCL-22. In words: Cytotoxicity against human KCL22 cells after 72 hrs by CellTiter-Glo luminescent cell viability assay. It counts as functional, cell-based. The settings on record: KCL-22, 72 h. The procedure, abridged: as §4
Assay [24] in a line: Cytotoxicity against human RPMI18226 cells after 72 hrs by CellTiter-Glo luminescent cell viability assay. The settings on record: RPMI18226, 72 h. Format: functional, cell-based.
The test system of assay [25] is SEM cells. In words: Cytotoxicity against human SEM cells after 72 hrs by CellTiter-Glo luminescent cell viability assay. It counts as functional, cell-based. The procedure, abridged:
as §4

The subject of assay [26] is HL-60. Nature of the assay: Cytotoxicity against human HL60 cells after 72 hrs by CellTiter-Glo luminescent cell viability assay. It counts as functional, cell-based. Particulars: HL-60, 72 h.
Assay [27] is described as follows: Cytotoxicity against human BCP-ALL cells derived from patient 2 after 72 hrs by CellTiter-Glo luminescent cell viability assay. Format: functional, cell-based. The method, boiled down: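 Compounds dispensed digitally at increasing concentrations, 50 nM–25 μM; viability read by CellTiter-Glo luminescence after 72 h. Raw data normalized to controls, IC50 from sigmoid dose curve by non-linear regression. Patient samples: primary cells from newly diagnosed or relapsed patients, cultured in stem cell expansion or mononuclear cell medium.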

Assay [28] deals with T2, Protein deacetylase HDAC6 (Homo sapiens). In words: Inhibition of HDAC6 in human SEM cells assessed as increase in acetyl-alpha tubulin expression at 0.1 to 10 uM after 24 hrs by immunoblot assay. Format: cell-based. The procedure, abridged:
as §3

The nature of assay [29]: Cytotoxicity against human BCP-ALL cells derived from patient 1 after 72 hrs by CellTiter-Glo luminescent cell viability assay. It counts as functional, cell-based.
Assay [30] deals with SUP-B15. Nature of the assay: Cytotoxicity against imatinib-resistant human SUP-B15 cells after 72 hrs by CellTiter-Glo luminescent cell viability assay. It counts as functional, cell-based. Particulars: SUP-B15, 72 h.
Assay [31] concerns SEM cells. Nature of the assay: Inhibition of proteasome in human SEM cells assessed as increase in aggresome accumulation at 3 uM after 18 hrs by fluorescence microscopic method. It counts as cell-based. The procedure, abridged: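 SEM cells exposed for 18 h, then labeled with a proteostat aggresome detection kit with DNA counterstain per kit guidelines; aggresomes imaged by fluorescence microscopy with a 63X objective.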

The subject of assay [32] is SEM cells. In words: Inhibition of proteasome in human SEM cells assessed as increase in aggresome accumulation at 3 uM after 18 hrs by FACS analysis. Format: cell-based. The procedure, abridged:
as §1
In general terms: A flow cytometer gives signals particle by particle.

Active and inactive are the calls of the source. The rule behind the calls is not given here. Where a SMILES comes first, the peptide text is derived from it. The star is where a group is joined. Cbz = O=C(OCc1ccccc1)* Where only a bound is given, the exact number is not on record here.

In general, IC50 refers to the concentration that inhibits the measured activity by half. A lower IC50 goes with greater potency in that assay.

In the case of `O=C(CCCCCCC(=O)Nc1ccccc1)NO` [VORINOSTAT], the half-maximal inhibitory concentration (IC50) in [1], in assay [2] and in assay [3] was over 25 µM in each case.
As for `CC(C)C[C@H](NC(=O)[C@H](Cc1ccccc1)NC(=O)c1cnccn1)B(O)O` [BORTEZOMIB], the inhibition result in [4], in assay [5], in assay [7], in assay [8] and in [9] was “Active” in each case. Further, the IC50 in assay [6] was under 0.035 µM.
In the case of `O=C(CCCCCCNC(=O)c1cnc(N(c2ccccc2)c2ccccc2)nc1)NO` [RICOLINOSTAT], the inhibition result in [10], in assay [12], in assay [13], in assay [14], in assay [15] and in [16] was “Active” throughout. Besides, the inhibition result in assay [18], in [19], in assay [22] and in [28] was “Active” each time. For the same compound, the IC50 in assay [11] was 4.45 µM; in assay [6], under 3.6 µM; in assay [1] it was over 25 µM; in [2] it was over 25 µM; in assay [17] it was 3.38 µM; in assay [20] it was 0.54 µM. For the same compound, the IC50 is 3.75 µM in [23]; 1.97 µM in assay [24]; 1.61 µM in assay [25]; 2.36 µM in assay [26]; over 25 µM in assay [3]; 0.58 µM in assay [27]. Besides, the IC50 in [29] was 0.29 µM; in assay [30] it was 3.54 µM. In addition, the result in assay [21] was Active.
Turning to `CC(C)C[C@@H](C=O)NC(=O)[C@H](CC(C)C)NC(=O)[C@H](CC(C)C)NC(=O)OCc1ccccc1` (Cbz-Leu-Leu-Leu-aldehyde), the inhibition result in assay [31] and in assay [32] was “Active” in each case.
